Results: ChEMBL document CHEMBL1121948, “Alkylation of the prosthetic heme in cytochrome P-450 during oxidative metabolism of the sedative-hypnotic ethchlorvynol” (1982)

Assays:
Format in all cases: functional
[1] = organism: Rattus norvegicus; experiment: Percentage cytochrome P-450 loss from phenobarbital pretreated rats was measured in the presence of the NADPH after 10 min; Not detectable
[2] = organism: Rattus norvegicus; experiment: Percentage cytochrome P-450 loss from phenobarbital pretreated rats was measured in the presence of oxygen and NADPH after 10 min
Method in brief: (§1)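 Liver microsomes from phenobarbital-pretreated male Sprague-Dawley rats (1 mg/mL protein) were incubated at 37 °C with 1 mM ethchlorvynol, 1 mM NADPH, 1.5 mM EDTA and 150 mM KCl in […], pH 7.4, under air. The reaction was started with NADPH. Cytochrome P-450 loss was measured spectroscopically. Values are the mean ± SD of three determinations.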

[3] = organism: Rattus norvegicus; experiment: Percentage cytochrome P-450 loss from phenobarbital pretreated rats was measured in the presence of oxygen and NADPH after 30 min; method in brief: as §1
[4] = organism: Rattus norvegicus; experiment: Percentage cytochrome P-450 loss from phenobarbital pretreated rats was measured in the presence of the Ethchlorvynol after 10 min; Not detectable
[5] = organism: Rattus norvegicus; experiment: Percentage cytochrome P-450 loss from phenobarbital pretreated rats was measured in the presence of the NADPH after 20 min; Not detectable
[6] = organism: Rattus norvegicus; experiment: Heme loss from phenobarbital pretreated rats was measured in the presence of oxygen and NADPH after 20 min
Method in brief: (§2)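 This was a separate 20-min experiment using the standard microsomal mix at 37 °C: phenobarbital-induced rat microsomes at 1 mg/mL, 1 mM ethchlorvynol, 1 mM NADPH, EDTA and KCl in phosphate buffer pH 7.4. P-450 loss was measured spectroscopically and heme loss by the pyridine hemochromogen assay, both expressed in nmol. Values are the mean ± SD of three determinations.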

[7] = organism: Rattus norvegicus; experiment: Percentage cytochrome P-450 loss from phenobarbital pretreated rats was measured in the presence of oxygen and NADPH after 20 min; method in brief: as §1
[8] = organism: Rattus norvegicus; experiment: Percentage cytochrome P-450 loss from phenobarbital pretreated rats was measured in the presence of the NADPH after 30 min; Not detectable
[9] = organism: Rattus norvegicus; experiment: Percentage cytochrome P-450 loss from phenobarbital pretreated rats was measured in the presence of the Ethchlorvynol after 20 min; Not detectable
[10] = organism: Rattus norvegicus; experiment: Cytochrome P-450 loss from phenobarbital pretreated rats was measured in the presence of oxygen and NADPH after 20 min; method in brief: as §2
[11] = organism: Rattus norvegicus; experiment: Percentage cytochrome P-450 loss from phenobarbital pretreated rats was measured in the presence of the Ethchlorvynol after 30 min; Not detectable
[12] = organism: Rattus norvegicus; experiment: Percentage cytochrome P-450 loss from phenobarbital pretreated rats was measured in the presence of the oxygen after 20 min

C#CC(O)(/C=C/Cl)CC (configuration not stated) [ETHCHLORVYNOL]
Cytochrome loss [1]: Not detectable
Cytochrome loss [2]: 30%
Cytochrome loss [3]: 38%
Cytochrome loss [4]: Not detectable
Cytochrome loss [5]: Not detectable
Heme loss [6]: 0.32 nM
Cytochrome loss [7]: 35%
Cytochrome loss [8]: Not detectable
Cytochrome loss [9]: Not detectable
P-450 loss [10]: 0.52 nM
Cytochrome loss [11]: Not detectable
Cytochrome loss [12]: 4%
